Experimental data collected from several papers.
Protocols differ between the studies behind these lines.
Target: Inhibitor of nuclear factor kappa-B kinase subunit beta (IKBKB, Homo sapiens, UniProt O14920)
Technique: competition with immobilised ligand
Residues used in one study (O14920 1-756): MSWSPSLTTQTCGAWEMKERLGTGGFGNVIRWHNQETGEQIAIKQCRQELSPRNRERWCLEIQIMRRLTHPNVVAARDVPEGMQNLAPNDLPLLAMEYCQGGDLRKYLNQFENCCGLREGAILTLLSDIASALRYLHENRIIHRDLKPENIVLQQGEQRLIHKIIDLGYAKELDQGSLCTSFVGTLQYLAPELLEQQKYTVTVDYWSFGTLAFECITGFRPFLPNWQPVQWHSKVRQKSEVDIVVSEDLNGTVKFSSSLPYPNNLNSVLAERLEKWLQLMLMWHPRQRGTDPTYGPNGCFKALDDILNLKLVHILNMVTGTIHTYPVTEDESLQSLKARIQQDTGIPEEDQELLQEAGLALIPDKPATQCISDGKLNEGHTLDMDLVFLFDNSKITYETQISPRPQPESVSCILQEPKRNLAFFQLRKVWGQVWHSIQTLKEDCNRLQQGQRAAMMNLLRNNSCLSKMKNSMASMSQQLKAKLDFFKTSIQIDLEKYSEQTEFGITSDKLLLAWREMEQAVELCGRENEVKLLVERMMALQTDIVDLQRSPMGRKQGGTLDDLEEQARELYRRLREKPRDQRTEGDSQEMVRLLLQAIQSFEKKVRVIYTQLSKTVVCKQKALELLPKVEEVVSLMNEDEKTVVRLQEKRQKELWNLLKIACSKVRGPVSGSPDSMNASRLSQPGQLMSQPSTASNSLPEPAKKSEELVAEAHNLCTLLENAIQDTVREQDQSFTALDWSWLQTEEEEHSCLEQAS

| Compound | read-out | concentration | remaining binding [%] |
| --- | --- | --- | --- |
| COc1cnc(Nc2cccc(S(N)(=O)=O)c2)nc1N1CCN(c2ccccc2)C(=O)C1 | binding | 1 µM | 93 |
| O=C(O)c1cc(-c2ccc(C3CCNCC3)cc2)c2ccc(-c3ccc(C(F)(F)F)cc3)cc2c1 | cell-free assay | 1 µM | 100 |
| Cc1cnc(Nc2ccc(C(=O)N3CCC(N4CCCC4)CC3)cc2)nc1-c1cc2ccccc2s1 | binding | 1 µM | 0 |
| CN(C)c1nccc(-c2cnc3ncccn23)n1 | binding | 1 µM | 67 |
| CN(C)c1ncnc(-c2ccc3nc(Nc4cc(CN5CCN(C(=O)CC(F)(F)F)CC5)ccn4)[nH]c3c2)c1Cl | cell-free assay | 1 µM | 80 |
| N[C@H]1CCN(c2nccc(-c3cnn4ncccc34)n2)C1 | binding | 1 µM | 91 |
| C=CC(=O)N1CCC(C(=O)NCC(=O)N2CCN(c3nc(-c4cnc(N)nc4C(F)F)nc(N4CCOCC4)n3)CC2)CC1 | binding | 1 µM | 73 |
| CN(C)CC#Cc1ccc(OCCCc2sc(N3CCc4cccc(C(=O)Nc5nc6ccccc6s5)c4C3)nc2C(=O)O)c(F)c1 | cell-free assay | 1 µM | 72 |
| C[C@H]1CCN(c2nccc(-c3cnn4ncccc34)n2)C1 | binding | 1 µM | 64 |
| CN1CCN(c2cnc3c(C4CCN(C(=O)c5ccc(OC(F)(F)F)cc5N)CC4)ncnc3c2)CC1 | cell-free assay | 1 µM | 100 |
| O=C(NCCCN1CCOCC1)c1ccc(Nc2ncc(Cl)c(-c3ccc(Cl)s3)n2)cc1 | binding | 1 µM | 23 |
| CC1CCCN1c1nccc(-c2cnn3ncccc23)n1 (stereo not shown) | binding | 1 µM | 100 |
| CNC(=O)[C@@H]1CC[C@@H](n2c(-c3ccc4cnccc4c3)nc3ccc(C(=O)NCc4cccc(C(N)=O)c4)cc32)C1 | binding | 1 µM | 100 |
| CCCOc1ccc([C@H]2[C@H](C(=O)O)[C@@H](c3ccc4c(c3)OCO4)CN2CC(=O)Nc2c(CC)cccc2CC)cc1 | cell-free assay | 1 µM | 77 |
| CN(C)c1nccc(-c2cnn3ncccc23)n1 | binding | 1 µM | 84 |
| c1cncc(-c2cccc(Nc3nccc(NC4CCCCC4)n3)c2)c1 | binding | 10 µM | 89 |
| C[C@@H](c1ccc(-n2cnc3c(N)ncnc32)cc1)N1CCc2nn(C)c(Cc3ccccc3)c2C1=O | binding | 0.1 µM | 68 |
| C[C@@H]1CN(c2ccc3ncc(-c4ccc5[nH]nc(C6CC6)c5c4)n3n2)C[C@H](C)O1 | binding | 0.5 µM | 89 |
| O=C(NCC1CCOCC1)c1n[nH]cc1NC(=O)c1c(F)cccc1F | binding | 1 µM | 92 |
| CNCc1ccccc1-c1csc([C@H](C)Nc2nc(C)nc3cc(OC)c(OC)cc23)c1 | cell-free assay | 1 µM | 83 |
| O=C(c1ccc(Nc2ncc(Cl)c(-c3cc4ccccc4s3)n2)cc1)N1CCC(N2CCCC2)CC1 | binding | 1 µM | 0.1 |
| CCOC(=O)c1cc2cc(-c3cc(C(=O)NCc4ccc(C(=O)O)cc4)nn3C)ccc2[nH]1 | cell-free assay | 0.1 µM | 100 |
| CN(CCCC(F)(F)F)c1nccc(-c2cnn3ncccc23)n1 | binding | 1 µM | 100 |
| C[C@@]1(Cc2ccc(C#N)cc2)C(=O)N(c2cc(Cl)cc(Cl)c2)c2ncc(C(=O)NC3(c4nc(C5CCC5)no4)CC3)n21 | cell-free assay | 1 µM | 100 |
| c1cnn2ncc(-c3ccnc(N4CCC45COC5)n3)c2c1 | binding | 1 µM | 40 |
